In the EternaBench riboswitch data:

Tested on: MS2 coat protein
Assay: apparent Kd, MS2 coat protein; higher = weaker binding; RNA-MaP array; FMN 200 µM where present
Procedure, shortened: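 The apparent Kd is the median of filtered binding-curve fits, one per cluster, to green signal normalised to red-channel RNA signal and control-cluster median Fmax. The clusters were on Illumina sequencing chips, and stalled E. coli RNA polymerase had transcribed the designs on them. Titration used SNAP-549-labelled MS2 coat protein from 0.7 or 1.5 nM, doubling to 3 µM, without and then with constant ligand, in 100 mM Tris-HCl pH 7.5, 80 mM KCl, 4 mM MgCl2, BSA, DTT, yeast tRNA and Tween-20.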

[1] = designed as: OFF switch for flavin mononucleotide, no ligand
[2] = ligand present: flavin mononucleotide, designed as: OFF switch for flavin mononucleotide
[3] = designed as: ON switch for flavin mononucleotide, no ligand
[4] = ligand present: flavin mononucleotide, designed as: ON switch for flavin mononucleotide

GUCCUUAACGAGGAUAUCGGGCGGGUUUUUGUUUGAGAAGGUGUGACAUGAGGAUCACCCAUGUGGCGCGUGGG
apparent Kd [1]: 318 nM | apparent Kd [2]: 258 nM

GGAUGACAAAGUCAUCCCGCUUUGACAUGAGGAUCACCCAUGUAGGAUAUAUUAAUCAAAGAUUAAUAGAAGGACAUGUUUCUG
apparent Kd [1]: 72.4 nM | apparent Kd [2]: 174 nM

GUUUCACAUGAGGAUCACCCAUGUGAGGAUAUAGAUUUGUUAGUGGUGAUUGGUGGAUUUAGAAGGCGCGUGAU
apparent Kd [1]: 81.3 nM | apparent Kd [2]: 66.2 nM

GCGGAGAUACAGAAGGGAUAAGCCCUGGGCUAGUCAGGAUAUGUACGACGCAUCGUACAUGAGGAUCACCCAUGUAGCCGCUUG
apparent Kd [3]: 322 nM | apparent Kd [4]: 162 nM

UGCCGUUUAGGAUAUACAUGAGGAUCACCCAUGUGACAAACAUAUUUUACAAAACCAUGUAGAAGGAAACGGCA
apparent Kd [1]: 97.4 nM | apparent Kd [2]: 468 nM

AAAUUACAUGAGGAUCACCCAUGUUUAAAAAAUAUAGGAUAUGUAAAAAAAAAAAAAAAAACAGAAGGGUAAAAAA
apparent Kd [3]: 44.8 nM | apparent Kd [4]: 42 nM

GUUGUGUAUGUAGGAUAUGCGAAGCAAAGCUUCGCAGAAGGACAUGAGGAUCACCCAUGUAUUGCGGUCUGCGUUCAGAUCGCU
apparent Kd [1]: 43.5 nM | apparent Kd [2]: 181 nM

GAAUAAUAGAUCCAAUAUAUCUACAUGAGGAUCACCCAUGUGCAGGAUAUGCUAAAAUUUAAUAAGCAGAAGGGCAAGAACGGC
apparent Kd [1]: 54.7 nM | apparent Kd [2]: 138 nM

CGAUAGGACAGAGGAUAUACACAUGAGGAUCACCCAUGUAAUUACAAUUCUUAAGAUUCUAACAUGUAGAAGGCUGUCCUAUCG
apparent Kd [1]: 40.2 nM | apparent Kd [2]: 19.3 nM

CUAGACAGAUCAGGAUAUCAUCGCAUGGUGCAUCCCUGUGAUUACAUGAGGAUCACCCAUGUGCAUGAGAAGGGAUUACUAUGU
apparent Kd [1]: 46.5 nM | apparent Kd [2]: 13.1 nM

GUAACAUGAGGAUCACCCAUGUAUAGAACACUCAAUAGAUCUGAGGAUAUAGUAGAAUUUACAUACUAGAAGGCAGUGGGUACA
apparent Kd [3]: 55.2 nM | apparent Kd [4]: 29.6 nM

AAUGAGCAGUAGAAGGCAUGUCUACGGACAUGAGGAUCACCCAUGUUGUGAAUCCGAAAGGAGCAUGAGGAUAUACUGCUCUAA
apparent Kd [3]: 70.7 nM | apparent Kd [4]: 14.7 nM

CGAUGACAAAGUCAUCGAAUACGAACAUGAGGAUCACCCAUGUAGGAUAUGCUACUCAAAGAGUAGCAGAAGGACAUGUGUCUU
apparent Kd [1]: 31.4 nM | apparent Kd [2]: 154 nM

AACACACAUGAGGAUCACCCAUGUGAGGAUAUCAUGCUUCGUAGUAAACUACGAAGUGUGAGAAGGCACAUGUU
apparent Kd [1]: 62.4 nM | apparent Kd [2]: 193 nM

UCCACUACUGAGAAGGGAUACAUAUAAUUUUAGUCAGGAUAUCGAUACAGUGCAGCAUGAGGACAUGAGGAUCACCCAUGUAUU
apparent Kd [3]: 22.3 nM | apparent Kd [4]: 15.2 nM

UUACCUUAUGAGAAGGCGGUCAUGAAACAUGAUCGAGGAUAUCAUGUAAACAUGAGGAUCACCCAUGUAUGGGUAUUAUGGUAU
apparent Kd [3]: 142 nM | apparent Kd [4]: 27.3 nM

UGUCGGAGCUGAGGAUAUUACAUGAGGAUCACCCAUGUAUGAACCAAUAGCUGGAAACAGCAAUGUAAGAAGGCUGCUCCGACA
apparent Kd [1]: 5.65 nM | apparent Kd [2]: 34.1 nM

GUAGAGUAAGGAUAUAGAGAAUAGGAUAGAAUGGUUAGAAUCUAGAAGGUACAUGAGGAUCACCCAUGUAAUGU
apparent Kd [1]: 21.9 nM | apparent Kd [2]: 19.8 nM

UUAUGUCGCGUAGGAUAUCACUAGAGUUGUAAUUUAAUUGUAAUUUCGAUGUGAGAAGGACGUACACAUGAGGAUCACCCAUGU
apparent Kd [1]: 19.5 nM | apparent Kd [2]: 16.3 nM

GGAGCACGCACAGGAUAUCCGGCGGCGCUCGUCGGAGAAGGGUGACAUGAGGAUCACCCAUGUACGUGCAACUUAGUUUAAGAG
apparent Kd [3]: 37.1 nM | apparent Kd [4]: 29.6 nM

GGUGCGCCAAGCCUUAAGACCGAACAUGAGGAUCACCCAUGUGAGGAUAUGACAGACGAAAGAAGUCAGAAGGCAUAAGGGUGG
apparent Kd [1]: 7.12 nM | apparent Kd [2]: 10.1 nM

GGAUAGGACAGAGGAUAUACGUGCUAGAGAUACUAGCAAAAUUUCUUCACAUGAGGAUCACCCAUGUAGAAGGCUGUCCUAUCG
apparent Kd [1]: 4.55 nM | apparent Kd [2]: 5.6 nM

AGCGAGCUAGGAUAUACAUGAGGAUCACCCAUGUCUUUUUAGUACUACGGUGGAAGAUGUAGAAGGAGUGAGAA
apparent Kd [1]: 95.1 nM | apparent Kd [2]: 68.3 nM

CGCAACUCUGCACAGGUCAACAUGAGGAUCACCCAUGUAUUGAGAAGGAGGAAGAAGAGAGAUUCCUAGGAUAUCAGAGUUGCG
apparent Kd [1]: 6.45 nM | apparent Kd [2]: 6.74 nM

CUCACAAGAGGAUAUUAAUAGCUUAACAUGAGGAUCACCCAUGUCCUUUUCUCGGGAUUUUGAGAAGGCUUGUGUG
apparent Kd [1]: 341 nM | apparent Kd [2]: 189 nM

GGAGGACGAAACAUGAGGAUCACCCAUGUGUUAUAAUUAAUAUAGGAUAUGUUUAUACUUUUUGGGCAGAAGGAUGAUAAUGCC
apparent Kd [3]: 19.6 nM | apparent Kd [4]: 16.1 nM

CGCUAAUAGAACGAUUUGUGAAGACAUGAGGAUCACCCAUGUAGAAGGACAACGGAAUAAACGUUGUAGGAUAUACACUUAGCG
apparent Kd [1]: 18.1 nM | apparent Kd [2]: 24.4 nM

GGAUAUGUCGUCUACAUGAGGAUCACCCAUGUCGAUAGACAUGAGGAUAUCGAUAAGAAUUGUAUCGAGAAGGUAUGUAGGUCC
apparent Kd [3]: 23 nM | apparent Kd [4]: 30.2 nM

GUCGGAAACGACAAAAGUAGCAUACGAGAAGGCUGAUCCACGACAUGAGGAUCACCCAUGUAGUUAGAGGAUAUUGGAUGCUAC
apparent Kd [3]: 61.6 nM | apparent Kd [4]: 12.9 nM

GUGGCUUAUGAGAAGGCGAUCAUGAAACAUGAUCGAGGAUAUCAUGUAAACAUGAGGAUCACCCAUGUAUGGGUAUUAUGCUAC
apparent Kd [3]: 291 nM | apparent Kd [4]: 53.9 nM

GCACUCAAGUUAGGAUAUGGAUCGGAAAACGAUCCAGAAGGAAUAUGGGAACAUGAGGAUCACCCAUGUUCCAGAAACGAGUGC
apparent Kd [3]: 62.5 nM | apparent Kd [4]: 30.4 nM

UAUACUUACGAAGGAUAUGGUUACAUGAGGAUCACCCAUGUAUGUAUAUUGAUCUUGUAUCUUAACCAGAAGGUCGUCACUAUA
apparent Kd [1]: 26.3 nM | apparent Kd [2]: 23.4 nM

AUGGUACAUGAGGAUCACCCAUGUCAGGAUAUCGGCUUUAACGUGAAAAGAGUGUUAGCGAGAAGGGACUGCUC
apparent Kd [1]: 23.6 nM | apparent Kd [2]: 28.7 nM

GGCCCGGGAGGAUAUACAUGAGGAUCACCCAUGUGCUUGAGCUUGAUCGAGUUCGAGUGUAGAAGGCCCGGGCC
apparent Kd [1]: 14 nM | apparent Kd [2]: 21.8 nM

GCGCUUAUACAGAAGGCCAUAUACAUGAGGAUCACCCAUGUUAUUUGGUGGAGGAUAUGUUUUUUAUUACAGGUAGUUGAGCGC
apparent Kd [3]: 7.42 nM | apparent Kd [4]: 5.91 nM

AAAAAGUCAGGAUAUACAAAAGUGCGAAAGCACAAAAGGAAACAUGAGGAUCACCCAUGUAGAAGGGACAAGAA
apparent Kd [1]: 32.6 nM | apparent Kd [2]: 27.5 nM

CUCAAGUUAGGAUAUUGACGCCCAAGACGGCGUCUUGGGCACAAGAAGGGACAUGAGGAUCACCCAUGUCAAUA
apparent Kd [1]: 24.1 nM | apparent Kd [2]: 27.7 nM

AUCAGCUCGUCAGGAUAUACGUCACUGCGUCAGCAGCGUGGUAAGAUCACAUGAGGAUCACCCAUGUAGAAGGGACGAGCUGAU
apparent Kd [1]: 25.7 nM | apparent Kd [2]: 336 nM

GGCGGAGACGUUAACAUGAGGAUCACCCAUGUCGAAGGAGAUGAGGAUAUCGCACACGAUGUGUGUGAGAAGGCAUGGUCUGCC
apparent Kd [3]: 67.4 nM | apparent Kd [4]: 15.4 nM

UAUGUGUCAGGAUAUGGAUUAGUUCGGGAUUCGGAACUGGUUCAGAAGGGACAUGAGGAUCACCCAUGUUUUUC
apparent Kd [1]: 33.1 nM | apparent Kd [2]: 169 nM

GGCAGCUCAGGAUAUAGUUAAAACGACAUGAGGAUCACCCAUGUGACUGAUAUGCGGCGCCUAGAAGGGAGGUGCC
apparent Kd [1]: 18.9 nM | apparent Kd [2]: 18.2 nM

UCCUUGUCCUGAGGAUAUCCGCGGUUCCCAUAAGGAGAAGGCAGGACAUGAGGAUCACCCAUGUACCCAGAAAACGUGCAGAGU
apparent Kd [1]: 24 nM | apparent Kd [2]: 156 nM
